Screening results: PubChem BioAssay, Sanford-Burnham Center for Chemical Genomics
SUMO1-SIM PPI = SUMO1-SIM interaction modulation | P63165 | AID 602429 | SUMO1 binding to a labelled peptide, TR-FRET, 1 h | inhibition, % at 20 µM | 360,000 tested, 0.33% active; in the data active = inhibition above about 37%
Target sequence (P63165 whole entry, looked up): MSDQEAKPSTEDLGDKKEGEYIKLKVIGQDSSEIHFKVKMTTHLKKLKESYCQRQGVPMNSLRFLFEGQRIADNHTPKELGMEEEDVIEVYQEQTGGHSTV
DNMT1 inh = blocks human DNA methyltransferase DNMT1 | P26358 | AID 588458 | 360,000 tested, 0.83% active | inhibition (reported as % activation of signal), % at 10 µM | DNMT1 molecular beacon, Hinp1I cleavage, fluorescence; in the data active = inhibition above about 50%
NadD block = NadD (S. aureus) enzyme inhibition. purified NadD enzyme, colorimetric absorbance read-out. inhibition, % at 20 µM. 360,000 tested, 0.78% active. AID 602399; in the data active = inhibition above about 26%
Scp-1 inhibitor = inhibitors of human Scp-1 phosphatase | Q9GZU7 | Recombinant Scp1, phosphopeptide, malachite green phosphate absorbance | inhibition, % at 20 µM | 340,000 tested, 0.88% active | AID 493091;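 active = inhibition above about 50% at 20 µM, limit read from the data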
Target sequence (Q9GZU7 76-261 limits assumed): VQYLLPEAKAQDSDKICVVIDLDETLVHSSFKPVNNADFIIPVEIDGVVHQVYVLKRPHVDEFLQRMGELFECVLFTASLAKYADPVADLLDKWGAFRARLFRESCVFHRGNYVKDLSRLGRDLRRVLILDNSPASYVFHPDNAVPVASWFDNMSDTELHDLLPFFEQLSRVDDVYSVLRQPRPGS
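Material: truncated SCP-1 phosphatase (76-261aa) / Buffer or medium: 50 mM Tris acetate pH 5.5, 0.005% Tween-20, 10 mM MgCl2 / Compound dosing: one concentration, 20 µM, with 1.0% DMSO / Incubation: 45 min room-temperature reaction, 5 min colour, 30 min stabiliser / Detection: colorimetric free-phosphate detection, absorbance 630 nm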
STEP block = blocks human striatal-enriched tyrosine phosphatase; AID 588621; inhibition, % at 20 µM; 360,000 tested, 0.25% active; P54829; recombinant STEP, OMFP fluorogenic substrate, fluorescence;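 active = inhibition at 20 µM, scaled per plate between control wells, above about 37%, limit read from the data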
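Measure: Control-normalized % inhibition with plate pattern correction | Test system: STEP phosphatase, cell-free reaction | Medium: pH 6.0 Bis-Tris with DTT and Tween 20 | Technique: Fluorescence, 480/540 nm | Times: Reaction 20 min, ambient temperature | Doses: Single compound dose of 20 µM, 1% DMSO final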
LMPTP block = LMPTP (human) inhibition; P24666; inhibition, % at 20 µM; 360,000 tested, 0.22% active; recombinant LMPTP-A, OMFP fluorogenic substrate, fluorescence intensity; AID 651560;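 active = compounds that cut the enzyme signal by at least half of the control window in the single-dose screen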
Target sequence (P24666 whole entry, looked up): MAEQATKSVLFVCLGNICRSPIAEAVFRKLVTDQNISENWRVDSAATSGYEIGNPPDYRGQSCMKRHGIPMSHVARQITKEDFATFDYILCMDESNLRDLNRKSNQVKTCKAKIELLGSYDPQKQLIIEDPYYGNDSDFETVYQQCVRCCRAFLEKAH
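Assay system: LMPTP-A phosphatase enzyme | Input: 0.625 nM enzyme | Also added: Fluorogenic phosphatase substrate OMFP at 400 µM final | Compound dosing: One test concentration per compound, 20 µM, with 3% DMSO overall | Schedule: 50 min enzyme reaction at room temperature, protected from light | Signal: Fluorescence intensity | Benchmarks: no-enzyme and uninhibited controls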
NadD inh conf = confirmation of Staphylococcus aureus NadD inhibitors; shares compounds with NadD block; purified S. aureus NadD, colorimetric enzyme assay; inhibition, % at 20 µM; 2,000 tested, 13% active; AID 624309; in the data active = inhibition mostly above about 42%, no sharp cut-off; inactive = mostly below about 42%
Of the large screens only hits and unclear results are named; the others gave an inactive call (follow-up assays come after a bar, where shown). Hits are enriched below; roughly 2.3% of the tested compounds scored in any of these assays.

O=[N+]([O-])c1ccc(C(=S)N2CCC(Cc3ccccc3)CC2)cc1	none
Clc1ccc(CO/N=C/c2cccs2)cc1	none
CCOC(=O)CN1C(=O)S/C(=C\c2ccc(-c3cccc(C(=O)O)c3C)o2)C1=O	none
O=C(C[C@H]1C[C@H](C(=O)N2CCCCC2)[C@@]2(CCc3ccccc3)c3[nH]c4cc(-c5ccco5)ccc4c3CCN2C1=O)NCc1cccc(C(F)(F)F)c1	NadD block 53.7 | NadD inh conf inactive
Cc1ccc2c(C)c(C(=O)N3CCC(C(N)=O)(N4CCCCC4)CC3)oc2c1C	none (no result: Scp-1 inhibitor)
COc1ccc(/C=N/NC(=O)c2nn(-c3ccccc3)c(=O)c3c(N)scc23)cc1	NadD block 51 | NadD inh conf inactive
CCn1c2ccccc2c2cc(NC(=O)CSc3nnc(-c4ccc(OC)cc4)n3N)ccc21	NadD block 30 | NadD inh conf inactive
Cc1ccc(NC(=O)CC2S/C(=N/N=C/C=C/c3ccccc3)NC2=O)cc1Cl (configuration not stated)	NadD block 32 | NadD inh conf inactive
COc1cc(C#Cc2c(-c3cncn3C)n(C)c3ccc(-c4ccc(CN5CCOCC5)cc4)cc23)cc(OC)c1	none
CCOC(=O)CN1C(=O)S/C(=C/c2ccco2)C1=O	none
COCCn1c(=NC(=O)c2cc(-c3cccs3)nc3ccccc23)sc2cc(S(N)(=O)=O)ccc21	NadD block 52 | NadD inh conf 57
COc1ccc(/C=N/NC(=O)c2nc(Cl)c(Cl)c(N)c2Cl)cc1COc1ccccc1F	NadD block 30 | NadD inh conf inactive
COc1ccc(-c2[nH]n(-c3ccc([N+](=O)[O-])cc3)c(=O)c2C=NCc2ccc(F)cc2)cc1	none
N=c1c(S(=O)(=O)c2ccc(Cl)cc2)cc2c(=O)n3ccccc3nc2n1C1CCCCC1	NadD block 43 | NadD inh conf inactive
O=C(C[C@H]1C[C@H](C(=O)N2CCCCC2)[C@@]2(CCc3ccccc3)c3[nH]c4cc(-c5ccco5)ccc4c3CCN2C1=O)NCCC1=CCCCC1	NadD block 56.3 | NadD inh conf inactive
CCN(C(=O)Cn1c(Cl)nc2c1c(=O)n(C)c(=O)n2C)C1CCCCC1	none
COc1ccc2nc3sc(C(=O)NCCCN4CCc5ccccc5C4)cc3cc2c1	NadD block 30 | NadD inh conf inactive
CCCCC(=O)Nc1ccc2c(c1)nc(CCN1CCN(c3ccccn3)CC1)n2C	none
Cc1ccc(C)c(S(=O)(=O)c2c(N)n(/N=C/c3ccco3)c3nc4ccccc4nc23)c1	NadD block 31.5 | NadD inh conf inactive
O=C(N/N=C/c1ccncc1)c1cccs1	none
COCCn1c(=NC(=O)c2sc3ccccc3c2Cl)sc2cc(S(N)(=O)=O)ccc21	NadD block 29 | NadD inh conf inactive
Oc1c(Br)cc(CNC2CCCCC2)cc1Br	none
COc1cccc(-c2cc(C(=O)NC3CC3)c3ccccc3n2)c1	none
C[C@@H]1CN([C@@H](C)CO)C(=O)Cc2cc(NC(=O)Nc3cccc4ccccc34)ccc2O[C@@H]1CN(C)Cc1ccc(C(F)(F)F)cc1	NadD block 31 | NadD inh conf inactive
COc1cc(NC(=O)CN2C(=O)COc3ccc(S(=O)(=O)N4CCOCC4)cc32)cc(OC)c1	none
Cc1ccc(-c2nnc(CCC(=O)NCc3csc(C)n3)o2)s1	none
Nc1c(Cl)cc(-c2csc(N3CCCC3c3nc4cc(Cl)c(N5CCCCC5)cc4n3CCCO)n2)cc1Cl (configuration not stated)	NadD block 32 | NadD inh conf inactive
COc1cccc(CC(NC(C)=O)C(=O)NC2CCN(C(=O)C3CC3)CC2)c1OC (configuration not stated)	none
Cc1ccc(NC(=O)Nc2nc3ccccc3s2)cc1NC(=O)Nc1nc2ccccc2s1	NadD block 28 | NadD inh conf inactive
O=C(NC1CCOc2ccccc21)C1CCCC1 (configuration not stated)	none
CCCC(C)C(=O)Nc1nc(C)c(-c2csc(Nc3cc(Cl)ccc3C)n2)s1 (configuration not stated)	SUMO1-SIM PPI 77.6, NadD block 28.5 | NadD inh conf inactive
C[C@@H](c1ccccc1)N1C[C@@H](COCc2ccccc2)Oc2cc(N3CC[C@H](O)C3)ccc2S1(=O)=O	none (no result: DNMT1 inh, Scp-1 inhibitor, STEP block)
Cc1cc(Cl)ccc1NC(=S)NCc1ccc(F)cc1	none
COc1ccc(N(CC(=O)N/N=C/c2ccccc2F)S(=O)(=O)c2ccccc2)cc1	none
CC(C)C[C@H]1CN([C@@H](CC(C)C)CN2CCC[C@H]2CN2C(=O)C(=O)NC[C@@H]2Cc2ccc(O)cc2)C(=O)C(=O)N1CC1CCCCCC1	NadD block 30 (no result: DNMT1 inh, Scp-1 inhibitor, STEP block) | NadD inh conf inactive
N#Cc1ccc(C(=O)Nc2cc(C3CC3)nn2-c2ccccc2)cc1	none
CC(Nc1nc(-c2ccc(Cl)cc2)cs1)c1nc2cc(Cl)c(N3CCCCC3)cc2n1CCOCCO (configuration not stated)	none
Cc1nc(NC(=O)CC(C)C)sc1-c1csc(Nc2ccc(Cl)cc2)n1	none
Cc1cc(O)c(-c2n[nH]c3c2C(c2cccc(O)c2)N(Cc2cccnc2)C3=O)cc1Cl (configuration not stated)	NadD block 46 | NadD inh conf inactive
N#Cc1nc(-c2ccc(OCc3ccc(Cl)cc3)cc2)oc1NCCCn1ccnc1	NadD block 30 | NadD inh conf inactive
CC1CN(C(=O)CCC(=O)NC2CCCCC2)c2ccccc2S1 (configuration not stated)	none
Cc1ccc(Cl)cc1Nc1nc(-c2sc(NC(=O)c3ccco3)nc2C)cs1	NadD block 36.0 | NadD inh conf inactive
CN(C)c1ccc(/C=N\NC(=S)SCN2C(=O)C3CCC(C)(C2=O)C3(C)C)cc1 (configuration not stated)	NadD block 29 | NadD inh conf inactive
CCn1c(SCC(=O)Nc2nc(-c3ccc(C)cc3)cs2)nnc1-c1ccccc1O	NadD block 37 | NadD inh conf 43
CC1(C)S[C@@H]2C(C(=O)OCc3ccccc3)NC(=O)N2C1C(=O)OCc1ccccc1 (some centres not stated)	none
CCOc1ccc(-c2csc(/C(C#N)=C\c3ccc(O)c([N+](=O)[O-])c3)n2)cc1	NadD block 48 | NadD inh conf inactive
Cn1c(=O)n(C)c2cc(CNC(=O)[C@H]3O[C@@H](n4ccc(=O)[nH]c4=O)[C@H](O)[C@@H]3O)ccc21	none (no result: Scp-1 inhibitor)
COc1ccc(-c2csc(NC(=S)NC(=O)c3cccs3)n2)cc1Br	NadD block 25 | NadD inh conf inactive
C=CCn1c(=NC(=O)c2cc(-c3cccs3)nc3ccccc23)sc2cc(S(N)(=O)=O)ccc21	NadD block 51 | NadD inh conf 59
Cc1ccc(N2CCC(N3CCN(C)C(CCO)C3)CC2)cc1 (configuration not stated)	none
COC(=O)C1=C(C(=O)OC)C(c2ccccc2O)c2sc(=O)[nH]c2S1 (configuration not stated)	none
